# Results taken from ChEMBL document CHEMBL3232920, “Targeting carnitine biosynthesis: discovery of new inhibitors against γ-butyrobetaine hydroxylase” (J Med Chem, 2014).
# Target: T1, Gamma-butyrobetaine dioxygenase (Homo sapiens, UniProt O75936)
# T1 sequence (O75936 whole entry): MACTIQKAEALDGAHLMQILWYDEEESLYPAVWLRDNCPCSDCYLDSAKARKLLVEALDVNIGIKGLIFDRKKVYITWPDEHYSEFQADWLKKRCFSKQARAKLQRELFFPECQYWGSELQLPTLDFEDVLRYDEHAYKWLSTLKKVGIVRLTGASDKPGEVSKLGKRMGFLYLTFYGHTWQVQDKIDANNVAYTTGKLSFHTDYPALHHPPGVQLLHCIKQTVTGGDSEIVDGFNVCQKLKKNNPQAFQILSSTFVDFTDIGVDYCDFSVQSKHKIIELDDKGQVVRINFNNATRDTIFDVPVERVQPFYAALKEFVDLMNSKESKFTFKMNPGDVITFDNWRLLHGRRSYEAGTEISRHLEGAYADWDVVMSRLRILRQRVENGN
# Assay: Inhibition of human recombinant BBOX expressed in Saccharomyces cerevisiae AH22 assessed as formation of carnitine from gamma-butyrobetaine preincubated for 15 mins measured after 30 mins by UPLC-MS/MS analysis
# Procedure, shortened: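 His-tagged BBOX purified by Ni affinity, desalting and Mono Q; tag cut with TEV. Assay (0.2 mL) held 20 mM K phosphate pH 7.0, 20 mM KCl, 3 mM 2-oxoglutarate, 0.25 mM Fe(II), 10 mM ascorbate, catalase and 0.6 μg enzyme. Screen at 100 or 1000 μM, then 6–8 concentrations. GBB 200 μM added after preincubation, 37 °C; stopped with cold acetonitrile/methanol. Logistic-fit IC50, mean ± SD of three experiments.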
row,IC50,SMILES
1,1000 µM,C[N+](C)(CCO)NCCC(=O)[O-]
2,> 1000 µM,C[N+](C)(C)CCCc1nnn[nH]1
3,127 µM,C=C[N+](C)(C)CCCC(=O)[O-]
4,> 1000 µM,C[N+](C)(CCCC(=O)[O-])CC1CCC1
5,1.7 µM,C[N+](C)(C)CCCS(=O)(=O)[O-]
6,388 µM,C[S+](C)CCCC(=O)[O-]
7,24 µM,C#CC[N+](C)(C)NCCC(=O)O
8,> 1000 µM,C[N+](C)(CCCC(=O)[O-])CC1CC1
9,1000 µM,C[N+](C)(CCO)CCCC(=O)[O-]
10,2.7 µM,C=CC[N+](C)(C)CCCC(=O)[O-]
11,1.4 µM,C#CC[N+](C)(C)CCCC(=O)[O-]
12,0.49 µM,C[N+]1(CCCC(=O)O)CCCC1
13,> 1000 µM,C[N+](C)(CCN)NCCC(=O)[O-]
14,3.3 µM,CC[N+](C)(C)CCCC(=O)[O-]
15,2.8 µM,CCN(CCC(=O)[O-])[N+](C)(C)C
16,87 µM,C[N+](C)(C)NCCS(=O)(=O)[O-]
17,> 1000 µM,CC(C)[N+](C)(C)NCCC(=O)[O-]
18,140 µM,CC[N+](C)(C)NCCC(=O)[O-]
19,> 1000 µM,C[N+](C)(CBr)CCCC(=O)[O-]
20,3.1 µM,CCC[N+](C)(C)N(C)CCC(=O)[O-]
21,343 µM,CC(CCC(=O)[O-])[N+](C)(C)C (stereo not given)
22,1000 µM,O=C(O)CCCN1CCCC1
23,7.2 µM,CC[N+](C)(C)N(C)CCC(=O)[O-]
24,1000 µM,C[N+](C)(CI)CCCC(=O)[O-]
25,6.7 µM,CC[N+](C)(C)CCCS(=O)(=O)[O-] [ETHYL DIMETHYL AMMONIO PROPANE SULFONATE]

# More lines, now with the values behind:
row,SMILES,IC50
1,C[N+](C)(C)C/C=C/C(=O)[O-],3.8 µM
2,C[N+](C)(CCF)CCCC(=O)O,0.61 µM
3,CC[N+](C)(CC)NCCC(=O)O,> 1000 µM
4,CCCC[N+](C)(C)CCCC(=O)[O-],> 1000 µM
5,C=C[N+](C)(C)NCCC(=O)[O-],6.8 µM
6,C[N+](C)(CCCC(=O)[O-])C1CC1,2.1 µM
7,C[N+](C)(CCl)CCCC(=O)[O-],268 µM
8,CN(CCC(=O)[O-])[N+](C)(C)C,0.09 µM
9,C[N+](C)(CCCC(=O)[O-])Cc1ccccc1,> 1000 µM
10,CC(C)[N+](C)(C)CCCC(=O)[O-],5.7 µM
11,C[N+](C)(CCCl)CCCC(=O)O,0.26 µM
12,C[N+](C)(C)CCCP(=O)(O)O,0.1 µM
13,C[N+](C)(C)CCC[PH](=O)[O-],0.52 µM
14,COC[N+](C)(C)CCCC(=O)[O-],> 1000 µM
15,C[N+](C)(C)CC(Cl)CC(=O)O (stereo not given),459 µM
16,C[N+](C)(CCCC(=O)[O-])C1CCCC1,> 1000 µM
17,C=CC[N+](C)(C)NCCC(=O)[O-],119 µM
18,C[N+](C)(CCCC(=O)[O-])C1CCC1,0.81 µM
19,C[N+](C)(C)C1CCCC(C(=O)[O-])C1 (stereo not given),> 1000 µM
20,CCC[N+](C)(C)CCCC(=O)[O-],> 1000 µM
21,CC[N+](C)(CC)CCCC(=O)[O-],100 µM
22,CC[N+](C)(C)CCC[PH](=O)[O-],0.53 µM
23,C[N+](C)(C)CCCCC(=O)[O-],> 1000 µM
24,C[N+](C)(CCCl)NCCC(=O)O,10.2 µM
25,C[N+](C)(C)NCCP(=O)(O)O,117 µM

# Target: T2, Gamma-butyrobetaine dioxygenase (Homo sapiens) (UniProt O75936)
# T2 sequence (whole entry): T1 sequence (O75936 whole entry)
# Assay: Ratio of mildronate IC50 to compound IC50 for human recombinant BBOX
row,Ratio IC50,SMILES
1,9,C=C[N+](C)(C)NCCC(=O)[O-]
2,3,CN(CCC(=O)[O-])[N+](C)(C)C
3,3,CC(CCC(=O)[O-])[N+](C)(C)C (stereo not given)

# Target: T1, Gamma-butyrobetaine dioxygenase
# Assay: Binding affinity to purified human BBOX by isothermal titration calorimetry analysis
# Procedure, shortened: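 Human BBOX, purified and dialyzed, in 50 mM HEPES pH 7.4 with 100 mM KCl; cofactors and ligands dissolved in the same dialysate. N-oxalylglycine replaced 2-oxoglutarate and Ni(II) replaced Fe(II). Enzyme 26–75 μM per subunit. ITC at 25 °C: 0.2 μL first injection (discarded), then 19 × 2.0 μL. Dilution heats subtracted, low-c fitting, ≥3 repeats.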
row,Kd,SMILES
1,9.3 µM,CN(CCC(=O)[O-])[N+](C)(C)C
2,4.1 µM,CC(CCC(=O)[O-])[N+](C)(C)C (stereo not given)
